Results on eight compounds are retold here after ChEMBL document CHEMBL1147480, “Synthesis, absolute stereochemistry and molecular design of the new antifungal and antibacterial antibiotic produced by Streptomyces sp.201” (2004).

≈ marks a conversion by molar mass, not a printed value.

Holding throughout (assay type): functional
For experiment [1], the system named is Mycobacterium tuberculosis. Kind of experiment: Minimum inhibitory concentration required for antibacterial activity against Mycobacterium tuberculosis. In a few lines:
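Tube dilution in M-33 broth (yeast extract, tryptone, glucose, pH 7.0; 5 mL final volume). Test agent was diluted in phosphate buffer pH 7.4 and broth to a final 1–600 µg/mL. Inoculum was 3×10^5 CFU/mL prepared in Ringer's solution, incubated at 35 °C for 120 h. Clear tubes were subcultured (10 µL) on agar at 35 °C and examined under a microscope for growth.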

A further experiment has as its system Thanatephorus cucumeris. The experiment is described as follows: Minimum fungicidal concentration required against Rhizoctonia solani. In a few lines:
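Tube assay in molten M2 agar (g/L: yeast extract 5.00, NaCl 10.00, KH2PO4 0.10, MgSO4·7H2O 0.05, dextrose 10.00, agar 15.0, pH 7.1). Stock in sulfoxide solvent, diluted in phosphate buffer pH 7.4 and culture broth; final 1–600 µg/mL. Spore suspension in Ringer's solution, 3×10^5 CFU/mL; 35 °C, 48 h. MFC = lowest concentration killing 95% of inoculum.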

In another experiment the test system is Escherichia coli. The experiment is described as follows: Minimum inhibitory concentration required for antibacterial activity against Escherichia coli. The gist of the method:
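Broth tube dilution in nutrient broth; stock in sulfoxide solvent, diluted in phosphate buffer pH 7.4 and culture broth to final 1–600 µg/mL. Inoculum in Ringer's solution, 3×10^5 CFU/mL; 35 °C for 24 h. Tubes without visible growth subcultured (10 µL) onto agar plates at 35 °C, growth checked by microscope.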

The next experiment relates to Proteus vulgaris. Kind of experiment: Minimum inhibitory concentration required for antibacterial activity against Proteus vulgaris. In a few lines:
(§1)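 Broth tube dilution in nutrient broth (5 mL final volume). The compound was diluted in phosphate buffer pH 7.4 and culture broth to final concentrations of 1–600 µg/mL. Inoculum was adjusted to 3×10^5 CFU/mL in Ringer's solution, then incubated at 35 °C for 24 h. Tubes without visible growth were subcultured (10 µL) onto agar plates at 35 °C and checked microscopically for growth.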

For another experiment, the system named is Bacillus subtilis. Kind of experiment: Minimum inhibitory concentration required for antibacterial activity against Bacillus subtilis. The gist of the method: as §1

Usually MIC stands for the lowest concentration that inhibits growth of the organism. The low end stands for greater potency, the high end for weaker potency. As usually defined, the MFC is the smallest concentration meeting the test's criterion for killing the fungus. Low readings indicate more potent killing, high ones less potent killing. In the case of `CCCCC[C@H](C)COC(=O)c1ccncc1` [(S)-2-METHYLHEPTYL ISONICOTINATE], the minimal inhibitory concentration (MIC) turned out to be 14 µg/mL (≈ 59.5 µM) in experiment [1], 40 µg/mL (≈ 170 µM) against Escherichia coli, 14 µg/mL (≈ 59.5 µM) against Proteus vulgaris and 20 µg/mL (≈ 85 µM) in the experiment on Bacillus subtilis. Besides, in the experiment with Thanatephorus cucumeris, the MFC worked out at 32 µg/mL (≈ 136 µM).
`CCCCC[C@@H](C)COC(=O)c1ccncc1` [ISONICOTINIC ACID 2-METHYL-HEPTYL ESTER]: the MIC in experiment [1] was found to be 10 µg/mL (≈ 42.5 µM); against Escherichia coli, 30 µg/mL (≈ 127 µM); in the experiment on Proteus vulgaris, 6 µg/mL (≈ 25.5 µM); against Bacillus subtilis, 16 µg/mL (≈ 68 µM). This compound also registered an MFC in the experiment with Thanatephorus cucumeris of 24 µg/mL (≈ 102 µM).
As to `CCCCOC(=O)c1ccncc1` [ISONICOTINIC ACID BUTYL ESTER], the MIC in experiment [1] turned out to be 280 µg/mL (≈ 1560 µM); with Escherichia coli, 500 µg/mL (≈ 2790 µM); in the experiment with Proteus vulgaris, 500 µg/mL (≈ 2790 µM); with Bacillus subtilis, 600 µg/mL (≈ 3350 µM). Also, the MFC with Thanatephorus cucumeris was 600 µg/mL (≈ 3350 µM).
Take `CCCCCCCOC(=O)c1ccncc1` [ISONICOTINIC ACID HEPTYL ESTER]: the MIC in experiment [1] stood at 16 µg/mL (≈ 72.3 µM); against Escherichia coli, 16 µg/mL (≈ 72.3 µM); in the experiment with Proteus vulgaris, 16 µg/mL (≈ 72.3 µM); in the experiment with Bacillus subtilis, 24 µg/mL (≈ 108 µM). For the same compound, the MFC against Thanatephorus cucumeris was determined as 15 µg/mL (≈ 67.8 µM).
Consider `CCCCCCOC(=O)c1ccncc1` [ISONICOTINIC ACID HEXYL ESTER], for which the MIC in experiment [1] was 24 µg/mL (≈ 116 µM); in the experiment on Escherichia coli, 35 µg/mL (≈ 169 µM); in the experiment on Proteus vulgaris it was 36 µg/mL (≈ 174 µM); with Bacillus subtilis it was 50 µg/mL (≈ 241 µM). The compound also had an MFC against Thanatephorus cucumeris of 44 µg/mL (≈ 212 µM).
As for `CCCCCCCCCCCCCCCCCCOC(=O)c1ccncc1` [ISONICOTINIC ACID OCTADECYL ESTER], the MIC in experiment [1] came out at 320 µg/mL (≈ 852 µM); in the experiment with Escherichia coli it was 56 µg/mL (≈ 149 µM); against Proteus vulgaris, 500 µg/mL (≈ 1330 µM); with Bacillus subtilis, 600 µg/mL (≈ 1600 µM). The same compound yielded an MFC in the experiment with Thanatephorus cucumeris of 600 µg/mL (≈ 1600 µM).
For the compound `CCCCCCCCOC(=O)c1ccncc1` [ISONICOTINIC ACID OCTYL ESTER], the MIC stood at 8 µg/mL (≈ 34 µM) in experiment [1], 12 µg/mL (≈ 51 µM) against Escherichia coli, 6 µg/mL (≈ 25.5 µM) against Proteus vulgaris and 16 µg/mL (≈ 68 µM) in the experiment with Bacillus subtilis. Besides, the minimal fungicidal concentration (MFC) with Thanatephorus cucumeris worked out at 18 µg/mL (≈ 76.5 µM).
In the case of `CCCCCOC(=O)c1ccncc1` [ISONICOTINIC ACID PENTYL ESTER], the MIC amounted to 10 µg/mL (≈ 51.7 µM) in experiment [1], 20 µg/mL (≈ 103 µM) with Escherichia coli, 14 µg/mL (≈ 72.4 µM) in the experiment on Proteus vulgaris and 20 µg/mL (≈ 103 µM) in the experiment with Bacillus subtilis. The same compound displayed an MFC in the experiment with Thanatephorus cucumeris of 14 µg/mL (≈ 72.4 µM).
